According to ChEMBL document CHEMBL3616400, “Design, Synthesis, and Evaluation of Triazole Derivatives That Induce Nrf2 Dependent Gene Products and Inhibit the Keap1-Nrf2 Protein-Protein Interaction” (J Med Chem, 2015):
Calls of active or inactive are those of the source. The calls are words filed in the database; no cut-off is given here.

Columns and labels:
[1] = biological target: T1, Nuclear factor erythroid 2-related factor 2 (Mus musculus) (UniProt Q60795); experiment: Activation of Nrf2 in mouse Hepa1c1c7 cells assessed as induction of NQO1 production at 10 uM after 24 hrs by MTT colorimetric assay relative to control; assay type: cell-based
T1 sequence (whole entry): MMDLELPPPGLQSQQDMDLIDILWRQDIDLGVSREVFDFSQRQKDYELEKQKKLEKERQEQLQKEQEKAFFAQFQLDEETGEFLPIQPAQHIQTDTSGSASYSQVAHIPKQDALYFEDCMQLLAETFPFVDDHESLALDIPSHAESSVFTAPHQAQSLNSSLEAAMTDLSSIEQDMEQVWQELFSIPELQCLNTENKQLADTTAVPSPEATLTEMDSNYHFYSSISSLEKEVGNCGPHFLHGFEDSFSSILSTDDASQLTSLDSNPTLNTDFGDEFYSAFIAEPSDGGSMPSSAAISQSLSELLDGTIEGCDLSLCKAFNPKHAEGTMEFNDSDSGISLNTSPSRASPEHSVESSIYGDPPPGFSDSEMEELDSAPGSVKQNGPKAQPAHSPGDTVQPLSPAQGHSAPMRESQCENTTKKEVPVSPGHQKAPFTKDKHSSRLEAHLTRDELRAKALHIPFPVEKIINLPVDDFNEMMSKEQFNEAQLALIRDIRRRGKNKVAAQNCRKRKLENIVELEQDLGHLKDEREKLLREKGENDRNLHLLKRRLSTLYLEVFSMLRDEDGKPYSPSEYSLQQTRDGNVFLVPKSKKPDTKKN
Outline: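 Hepa1c1c7 mouse hepatoma cells treated at a fixed 10 µM for 24 h. NQO1 enzyme activity read by colorimetric induction assay and expressed as fold induction over control.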

Keap1/Nrf2 [2] = biological target: T2, Keap1/Nrf2 (Homo sapiens, UniProt Q14145); experiment: Inhibition of kelch domain of Keap1 (unknown origin) interaction to high affinity ETGE motif from Nrf2 by fluorescence polarization assay; assay type: protein assay
Outline: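 Competitive fluorescence polarization, dose-response format. Keap1 Kelch domain with fluorescein-labelled Nrf2 ETGE peptide FITC-β-DEETGEF-OH. EC50 derived from dose-response curves.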

[3] = biological target: T3, Keap1/Nrf2 (Homo sapiens) (UniProt Q16236+Q14145); experiment: Inhibition of kelch domain of Keap1 (unknown origin) interaction to high affinity ETGE motif from Nrf2 unknown origin) at 100 uM by fluorescence polarization assay; assay type: protein assay
Outline: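 Fluorescence polarization competition. Keap1 Kelch domain with fluorescein-labelled ETGE peptide FITC-β-DEETGEF-OH (β = β-alanine). Displacement measured with a fixed 100 µM inhibitor; percent inhibition reported.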

Mus musculus [4] = species: Mus musculus; experiment: Increase of Nrf2 protein level in mouse Hepa1c1c7 cells at 10 uM by Western blot analysis; assay type: functional, cell-based; details: TDE = time-dependent effect
Outline: (§1)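 Hepa1c1c7 cells incubated with test compounds at 10 µM for various exposure times, up to 24 h. Nrf2, HO-1 and NQO1 protein levels assessed by Western blot.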

[5] = biological target: T3, Keap1/Nrf2 (Homo sapiens); experiment: Inhibition of mCherry labeled Keap1 interaction to DLG motif from Nrf2 in human HEK293 cells at 10 uM by FRET based assay; assay type: cell-based
Outline: (§2)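 HEK293 cells were co-transfected with EGFP-Nrf2 and Keap1-mCherry. Each cell was imaged by FLIM twice: once basal and once 1 h after 10 µM compound. EGFP lifetime and FRET efficiency were calculated in the cytoplasm. High- and low-FRET-efficiency populations were scored to distinguish DLG-dependent binding from ETGE-dependent binding.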

[6] = Therapeutic index, ratio of GI50 for mouse Hepa1c1c7 cells to CD for activation of Nrf2 in mouse Hepa1c1c7 cells assessed as concentration required to 2 fold induction of NQO1 production; assay type: cell-based; details: read-out: TI
[7] = biological target: T1, Nuclear factor erythroid 2-related factor 2 (Mus musculus); experiment: Activation of Nrf2 in mouse Hepa1c1c7 cells assessed as concentration required to 2 fold induction of NQO1 production after 24 hrs by MTT colorimetric assay; assay type: cell-based
Outline: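 Hepa1c1c7 mouse hepatoma cells exposed to a concentration range for 24 h. NQO1 enzymatic activity measured by colorimetric induction assay. Value reported as CD, the concentration giving a two-fold increase in NQO1 activity.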

[8] = biological target: T1, Nuclear factor erythroid 2-related factor 2 (Mus musculus); experiment: Activation of Nrf2 in mouse Hepa1c1c7 cells assessed as increase of NQO1 expression at 10 uM measured before 24 hrs by Western blot analysis; assay type: cell-based; outline: as §1
Mus musculus [9] = species: Mus musculus; experiment: Increase of Nrf2 protein level in mouse Hepa1c1c7 cells at 10 uM after 24 hrs by Western blot analysis; assay type: functional, cell-based; outline: as §1
[10] = biological target: T1, Nuclear factor erythroid 2-related factor 2 (Mus musculus); experiment: Activation of Nrf2 in mouse Hepa1c1c7 cells assessed as increase of HO-1 expression at 10 uM after 6 hrs by Western blot analysis; assay type: cell-based; outline: as §1
[11] = biological target: T3, Keap1/Nrf2 (Homo sapiens); experiment: Inhibition of mCherry labeled Keap1 interaction to ETGE motif from Nrf2 in human HEK293 cells at 10 uM by FRET based assay; assay type: cell-based; outline: as §2
Keap1/Nrf2 [12] = biological target: T2, Keap1/Nrf2; experiment: Inhibition of Keap1 (unknown origin) interaction to Nrf2; assay type: protein assay

T2 sequence (Q16236 whole entry, the tested form may be a part): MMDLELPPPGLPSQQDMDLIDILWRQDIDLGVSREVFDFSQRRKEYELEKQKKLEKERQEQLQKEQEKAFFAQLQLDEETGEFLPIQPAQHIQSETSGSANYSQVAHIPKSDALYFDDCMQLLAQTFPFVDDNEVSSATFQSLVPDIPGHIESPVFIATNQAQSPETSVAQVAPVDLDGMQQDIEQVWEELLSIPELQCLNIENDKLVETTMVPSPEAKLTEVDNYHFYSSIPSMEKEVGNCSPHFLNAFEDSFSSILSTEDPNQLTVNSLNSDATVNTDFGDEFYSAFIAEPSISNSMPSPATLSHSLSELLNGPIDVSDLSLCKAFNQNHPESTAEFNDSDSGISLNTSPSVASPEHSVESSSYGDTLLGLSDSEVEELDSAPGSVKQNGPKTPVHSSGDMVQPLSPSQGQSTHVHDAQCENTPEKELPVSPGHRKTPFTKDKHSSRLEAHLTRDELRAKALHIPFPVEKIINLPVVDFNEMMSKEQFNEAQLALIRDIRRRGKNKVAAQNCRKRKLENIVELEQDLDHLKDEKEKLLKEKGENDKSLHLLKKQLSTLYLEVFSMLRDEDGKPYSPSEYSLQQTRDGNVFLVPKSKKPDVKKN
T2 sequence (Q14145 whole entry, the tested form may be a part): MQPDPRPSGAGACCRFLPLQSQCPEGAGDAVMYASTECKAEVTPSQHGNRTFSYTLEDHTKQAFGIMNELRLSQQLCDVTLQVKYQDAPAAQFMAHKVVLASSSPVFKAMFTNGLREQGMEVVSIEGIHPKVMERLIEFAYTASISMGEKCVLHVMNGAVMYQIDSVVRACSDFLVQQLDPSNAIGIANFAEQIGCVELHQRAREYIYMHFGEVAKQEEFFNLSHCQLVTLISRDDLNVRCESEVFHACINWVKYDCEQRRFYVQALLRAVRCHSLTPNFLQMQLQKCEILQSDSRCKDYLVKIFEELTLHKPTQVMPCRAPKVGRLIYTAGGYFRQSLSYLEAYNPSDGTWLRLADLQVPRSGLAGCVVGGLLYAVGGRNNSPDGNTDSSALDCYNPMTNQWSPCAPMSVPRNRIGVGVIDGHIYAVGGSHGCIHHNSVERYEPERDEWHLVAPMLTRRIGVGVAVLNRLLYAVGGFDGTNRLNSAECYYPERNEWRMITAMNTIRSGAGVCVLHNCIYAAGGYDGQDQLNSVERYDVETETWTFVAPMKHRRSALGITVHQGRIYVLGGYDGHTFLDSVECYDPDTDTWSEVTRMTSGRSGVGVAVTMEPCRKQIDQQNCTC
T3 sequence (Q14145 whole entry, looked up, the tested form may be a part): as the sequence (Q14145 whole entry, the tested form may be a part) above
T3 sequence (Q16236 whole entry, looked up, the tested form may be a part): as the sequence (Q16236 whole entry, the tested form may be a part) above

Row | Molecule | fold change (FC) [1] | EC50 (Keap1/Nrf2 [2]) [µM] | inhibition [3] [%] | also measured
1 | O=[N+]([O-])c1cccc(-c2cn(-c3ccc4c(c3)OCO4)nn2)c1 | 2.24 | 15 | 67.2 | –
2 | C[S+]([O-])CCCCN=C=S (configuration not stated) [SULFORAPHANE] | – | – | – | Activity (Mus musculus [4]): tde; inhibition [5]: Active; selectivity ratio [6]: 250; CD [7]: 0.3 µM; Activity [8]: inactive; Activity (Mus musculus [9]): Active; Activity [10]: Active; inhibition [11]: inactive
3 | CSc1cccc(-n2cc(-c3cccc([N+](=O)[O-])c3)nn2)c1 | 2.95 | 38.5 | 77.7 | –
4 | CCOc1cccc(-n2cc(-c3cccc([N+](=O)[O-])c3)nn2)c1 | 2.48 | 11.3 | 69.3 | –
5 | O=[N+]([O-])c1cccc(-c2cn(-c3cccc(Br)c3)nn2)c1 | 2.94 | 24.5 | 68.2 | CD [7]: 1.2 µM
6 | O=[N+]([O-])c1cccc(-c2cn(-c3ccccc3)nn2)c1 | 1.95 | 20.6 | 66.9 | CD [7]: > 10 µM
7 | O=[N+]([O-])c1cccc(-c2cn(-c3cccc(C(F)(F)F)c3)nn2)c1 | 2.54 | 22.6 | 66.9 | –
8 | Ac-WRQDIDL-OH | – | – | – | EC50 (Keap1/Nrf2 [12]): 17.1 µM
9 | CN(C)c1cccc(-n2cc(-c3cccc([N+](=O)[O-])c3)nn2)c1 | 2.91 | 12.7 | 65.4 | CD [7]: 2 µM
10 | COc1cccc(-n2cc(-c3cccc([N+](=O)[O-])c3)nn2)c1 | 2.56 | 15 | 68.2 | CD [7]: 4.7 µM
11 | Cc1cccc(-n2cc(-c3cccc([N+](=O)[O-])c3)nn2)c1 | 2.2 | 10 | 68.9 | Activity (Mus musculus [4]): tde; CD [7]: 1.3 µM; Activity [8]: inactive; Activity (Mus musculus [9]): Active; Activity [10]: Active
12 | NC(=O)c1cccc(-n2cc(-c3cccc([N+](=O)[O-])c3)nn2)c1 | 2.09 | – | 65.3 | –
13 | N#Cc1cccc(-c2cn(-c3cccc(I)c3)nn2)c1 | 1.53 | – | 21.9 | –
14 | O=C(O)c1cccc(-n2cc(-c3cccc([N+](=O)[O-])c3)nn2)c1 | 0.83 | 5 | 80.1 | CD [7]: > 10 µM
15 | O=[N+]([O-])c1cccc(-c2cn(-c3cccc([N+](=O)[O-])c3)nn2)c1 | 2.3 | 11.5 | 81 | –
16 | O=C(O)c1ccc(-n2cc(-c3cccc(-c4nnn[nH]4)c3)nn2)cc1 | 1 | – | 70 | –
17 | N#Cc1cccc(-c2cn(-c3cccc(Cl)c3)nn2)c1 | 2.39 | – | 19.9 | –
18 | O=C(O)c1ccc(-c2cn(-c3cccc(C(=O)O)c3)nn2)cc1 | 0.47 | – | 89.6 | –

Row | Molecule | fold change (FC) [1] | EC50 (Keap1/Nrf2 [2]) [µM] | inhibition [3] [%] | also measured
19 | NC(=O)c1cccc(-n2cc(-c3cccc(C(=O)O)c3)nn2)c1 | 1.07 | – | 96.3 | –
20 | NC(=O)c1cccc(-c2cn(-c3cccc([N+](=O)[O-])c3)nn2)c1 | 2.06 | – | 32 | –
21 | CCOc1cccc(-n2cc(-c3cccc(-c4nnn[nH]4)c3)nn2)c1 | 1.31 | – | 39.6 | –
22 | Cc1c(-c2cnccn2)ssc1=S | – | – | – | CD [7]: 10.2 µM
23 | NC(=O)c1ccc(-n2cc(-c3ccc([N+](=O)[O-])cc3)nn2)cc1 | 1.07 | – | 46.1 | –
24 | O=C(O)c1cccc(-n2cc(-c3ccc([N+](=O)[O-])cc3)nn2)c1 | 0.66 | – | 61 | –
25 | N#Cc1cccc(-c2cn(-c3cccc(C#N)c3)nn2)c1 | 1.92 | – | 58.8 | –
26 | NC(=O)c1cccc(-c2cn(-c3cccc(C(=O)O)c3)nn2)c1 | 0.71 | – | 78.6 | –
27 | CC(C)(C)c1cccc(-n2cc(-c3cccc([N+](=O)[O-])c3)nn2)c1 | 1.93 | 37.8 | 69.8 | CD [7]: > 10 µM; Activity (Mus musculus [9]): inactive
28 | O=[N+]([O-])c1cccc(-c2cn(-c3cccc(Cl)c3)nn2)c1 | 2.5 | 8.8 | 60.4 | CD [7]: 0.7 µM
29 | O=C(O)c1ccc(-n2cc(-c3ccc([N+](=O)[O-])cc3)nn2)cc1 | 0.99 | – | 81.3 | –
30 | NC(=O)c1ccc(-c2cn(-c3cccc(C(N)=O)c3)nn2)cc1 | 1.02 | – | 43.7 | –
31 | N#Cc1cccc(-c2cn(-c3cccc([N+](=O)[O-])c3)nn2)c1 | 2.1 | – | 59.4 | –
32 | O=C(O)c1cccc(-c2cn(-c3cccc([N+](=O)[O-])c3)nn2)c1 | 0.85 | – | 63.8 | –
33 | NC(=O)c1cccc(-n2cc(-c3ccc([N+](=O)[O-])cc3)nn2)c1 | 0.98 | – | 62.2 | –
34 | Clc1cccc(-n2cc(-c3cccc(-c4nnn[nH]4)c3)nn2)c1 | 1.24 | – | 40.7 | –
35 | NC(=O)c1cccc(-n2cc(-c3ccc(C(=O)O)cc3)nn2)c1 | 0.95 | – | 15.4 | –
36 | NC(=O)c1cccc(-c2cn(-c3ccc(C(=O)O)cc3)nn2)c1 | 0.81 | – | 70.7 | –
